Source: PubChem (several laboratories)
Most compounds without a hit are left out; they make up all but 5.1% or so of the library.
NF-kB neuron act – raises NF-kB expression in human neuronal cells; AID 1239; NF-kB reporter expression; stronger effect = higher value; fold change at 12.5 µM; hit rate 1.6% among 190,000; in the data active = fold change above about 3.3
STAT3 inh-1 – reduces IL-6 driven STAT3 reporter signal | U3A cells, IL-6 STAT3-luciferase reporter, luminescence; host cell line lacks STAT1 | inhibition, % at 5.5 µM | hit rate 0.89% among 190,000;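 active = inhibition above the mean inhibition across all screened compounds plus 3 SD, cut at about 44% in these data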;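 note: 0% = DMSO only wells and 100% = 100 µM nifuroxazide control wells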
STAT3 act – activators of IL-6 induced STAT3 signaling | U3A cells, IL-6 STAT3-luciferase reporter, luminescence; 100% = signal with IL-6 EC80 alone | hit rate 0.91% among 190,000 | activation (% of control), % at 5.6 µM;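 active = activation above the screen-wide mean of compound activation plus 3 SD, cut at about 130% in these data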;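 note: 0% = background luminescence of wells with medium and substrate only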
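Assay system – human STAT1-deficient U3A cells with stable STAT3-luciferase reporter · Also added – IL-6 (33 ng/mL) · Schedule – compound 1 h, then IL-6 6 h at 37 °C · Technique – reporter luminescence signal · Evaluation – % activation versus median of IL-6-stimulated wells · Benchmarks – IL-6-only wells as 100% reference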
STAT1 activator – activators of IFN-gamma induced STAT1 signaling | NIH 3T3 STAT1-luciferase reporter, luminescence; 100% = IFN-gamma alone, no compound | activation (% of control), % at 5.5 µM | hit rate 2.6% among 200,000 | AID 932;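 active = activation above the screen-wide mean activation plus 3 SD, cut at about 130% in these data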;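 note: raw ratio to IFN-gamma control signal so 100% means no change and 0% no light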
STAT1 inh – inhibitors of IFN-gamma induced STAT1 signaling; NIH 3T3 STAT1-luciferase reporter, luminescence; hit rate 0.35% among 200,000; AID 920; inhibition, % at 5.5 µM;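 active = inhibition above a set limit, the mean inhibition across all tested compounds plus 3 SD, cut at about 34% in these data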;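 note: 0% = IFN-gamma with DMSO and 100% = IFN-gamma with 300 µM nifuroxazide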
APP 5'UTR act – APP 5'UTR luciferase reporter activation. SH-SY5Y APP 5'UTR luciferase reporter, luminescence; zero percent = DMSO vehicle wells. activation, % at 2 µM. hit rate 1% among 190,000;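 active = activation above a set limit, based on mean plus 3 SD of controls, cut at about 140% in these data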
STAT3 inh-2 – confirmation of STAT3 signaling inhibitors | shares compounds with STAT3 inh-1 | U3A cells, IL-6 STAT3 luciferase reporter, luminescence; cell line lacks STAT1 | inhibition, % at 5.7 µM | hit rate 45% among 1,200 | AID 1265;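 active = inhibition above the hit cutoff computed for the primary STAT3 screen, cut at about 44% in these data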;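 note: 0% = IL-6 plus DMSO and 100% = IL-6 plus nifuroxazide control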
NFkB inh STAT3ct – counter-screen for STAT3 inhibitors: NF-kappaB inhibition; shares compounds with STAT3 inh-1; HEK293T NF-kB luciferase reporter, TNF-alpha induced; inhibition, % at 5.7 µM; hit rate 36% among 1,200; AID 1308;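 active = inhibition above the mean of solvent-only control wells plus 3 SD, cutoff set per campaign, cut at about 13% in these data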;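 note: 0% = TNF-alpha with DMSO and 100% = TNF-alpha with MG high control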
STAT1 inh STAT3c – inhibits STAT1, counter-screen to STAT3 inhibitors; shares compounds with STAT3 inh-1; NIH 3T3 STAT1-luciferase reporter, IFN-gamma induced, luminescence; inhibition, % at 5.7 µM; hit rate 27% among 1,200;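 active = inhibition above the mean plus 3 SD of solvent-only control wells, limit set per screening run, cut at about 16% in these data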;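 note: 0% = DMSO with IFN-gamma and 100% = nifuroxazide control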
An asterisk follows results filed as active; nt = no result given.

SMILES	NF-kB neuron act	STAT3 inh-1	STAT3 act	STAT1 activator	STAT1 inh	APP 5'UTR act	STAT3 inh-2	NFkB inh STAT3ct	STAT1 inh STAT3c
Clc1ccc(-c2nnc(SCc3nc4ccccc4[nH]3)o2)c(Cl)c1	1.1	3	100	96	4	55	nt	nt	nt
O=C(CNC(=S)N(Cc1ccccc1F)C1CCCCC1)NCC1CCCO1 (stereo unspecified)	1.2	0	101	102	-4	-13	nt	nt	nt
Cc1ccc(-c2cn(-c3ccccc3)c3[n+]2CCCS3)cc1	0.57	57*	51	74	28	5	50*	-1	28*
Fc1cccc(/C=N/Nc2ccc3ccccc3n2)c1	1.2	60*	52	68	34	225*	17	-4	-82
Cc1onc(-c2ccccc2Cl)c1-c1nc(-c2ccncc2)no1	0.89	2	101	110	-11	-5	nt	nt	nt
O=C(COC(=O)c1n[nH]c2ccccc12)Nc1ccc(S(=O)(=O)N2CCCC2)cc1	0.5	71*	45	96	4	5	51*	6	9
Cc1ccc(CN2CCN(CCC(C)C)C(CCO)C2)s1 (stereo unspecified)	1.3	7	98	98	0	1	nt	nt	nt
Cc1cc(-c2cn3ccccc3n2)c(C)n1-c1ccccc1	2.6	58*	55	100	0	176*	21	-18	-83
CCc1nn2cc(-c3ccccc3)nc2s1	5*	91*	26	70	31	153*	69*	38*	15
COC(=O)c1ccc(-c2nc3ccc(C)cc3o2)cc1	7*	68*	47	120	-22	25	43	-30	-82
O=C(Oc1cccc(Nc2ncnc3ccccc23)c1)c1ccccc1Cl	0.75	54*	57	91	10	-8	48*	1	-1
Cc1ccc(S(=O)(=O)Nc2ccccc2C(=O)Nc2nc(-c3ccc(F)cc3)cs2)cc1	0.38	45*	63	73	30	0	33	18*	26*
CCOC(=O)c1c(NC(=O)COC(=O)C2CC2C)sc(C)c1C (stereo unspecified)	0.9	-3	102	98	2	0	nt	nt	nt
C#CC(=O)N(c1ccc(OC)c(OC)c1)C(C(=O)NC1CCCC1)c1cccs1 (stereo unspecified)	0.13	108*	15	68	36*	-17	89*	19*	32*
Cc1ccc(/C=C/C(=O)NC2=NCCS2)cc1	5.6*	71*	40	147*	-52	180*	35	-9	-122
CC1(c2ccc(OC(F)F)cc2)NC(=O)N(/N=C/c2c(O)ccc3ccccc23)C1=O (stereo unspecified)	0.93	-7	108	98	2	-11	nt	nt	nt
CCc1ccc(-c2cc(C(=O)N/N=C/c3ccccn3)[nH]n2)cc1	0.97	22	83	110	-12	-1	nt	nt	nt
Cc1ccc(C(=O)Nc2ccc3nccnc3c2)cc1	8.4*	52*	61	93	8	145*	23	-23	-84
c1csc(-c2nnc(-c3ccc(N4CCOCC4)cc3)o2)c1	3.4*	59*	56	114	-16	122	17	-26	-109
Cc1[nH][nH]c(=O)c1C(c1c(C)[nH][nH]c1=O)c1cn(Cc2ccccc2Cl)c2ccccc12	0.81	-17	117	104	-5	-49	nt	nt	nt
OC1(c2ccc(OC(F)F)cc2)CSC(=Nc2cccnc2)N1C1CC1 (stereo unspecified)	0.96	53*	60	87	15	-3	40	3	10
CCOC(=O)C1CCN(C(=O)C(CC)c2ccccc2)CC1 (stereo unspecified)	1.2	2	105	99	0	12	nt	nt	nt
CCOc1ccc(-c2ccc(SCC)nn2)cc1	5*	72*	42	78	23	167*	31	1	-83
O=C(Cc1cn2ccsc2n1)OCc1nc2ccccc2s1	1.2	-7	110	99	1	-11	nt	nt	nt
O=C(CNCCc1ccccc1)N1CCc2ccccc2C1	1.6	-10	110	104	-6	-8	nt	nt	nt
